The list is not random: actives were taken first. Their share in the collection is about 2.2%.
FLuc stim CS – firefly luciferase counter-screen for stimulation assays. P08659. ATPlite luciferase biochemical, luminescence, 10 min; 0 = ATP-free wells, 1 = DMSO control. activation factor at 10 µM. 200,000 tested, under 10 active. AID 1027;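 active means luciferase activation factor, scaled between plate controls, of at least 2 with compound at 10 µM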
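Assay system: Luciferase/luciferin reagent mix; Medium: PBS as buffer for the ATP substrate; Dosing: test compounds dosed from 2 mM stocks in 100% DMSO; Times: 10 min, room temperature; Signal: luminescence from luciferase reaction; Read-out: luciferase activation; Controls: No-ATP low control, compound-free enzyme-plus-ATP high control.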
FLuc inhib CS – inhibits firefly luciferase, flagging false hits in luciferase inhibition screens | P08659 | 200,000 compounds, 1.5% hits | ATPLite firefly luciferase biochemical luminescence, 10 min | inhibition, % at 10 µM;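 active means inhibition above about 50% when tested at 10 µM, limit read from the data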
C8 TRAIL sens – caspase-8 TRAIL sensitization; NB7+C8 cells + TRAIL, ATPlite viability luminescence; inhibition (viability loss, TRAIL sensitization), % at 10 µM; 360,000 compounds, 1% hits; AID 624354;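 active means compounds causing at least 50% loss of cell viability in the single-dose screen, relative to plate controls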
Wee1 degr inh – inhibitors of human Wee1 degradation. reporter increase, % at 5 µM. HeLa Luc-Wee1K328M stability, luciferase luminescence; 100% = proteasome inhibitor MG132 effect. 220,000 compounds, 1.2% hits. P30291;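 active means activation above the mean of all tested compounds plus 3 SD, set per screening run, cut at about 8.8% in these data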;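 further: cells exposed to compound for 20 h before luminescence read; 0% = DMSO alone and 100% = MG132 at 30 µM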
Target sequence (P30291 whole entry K328M): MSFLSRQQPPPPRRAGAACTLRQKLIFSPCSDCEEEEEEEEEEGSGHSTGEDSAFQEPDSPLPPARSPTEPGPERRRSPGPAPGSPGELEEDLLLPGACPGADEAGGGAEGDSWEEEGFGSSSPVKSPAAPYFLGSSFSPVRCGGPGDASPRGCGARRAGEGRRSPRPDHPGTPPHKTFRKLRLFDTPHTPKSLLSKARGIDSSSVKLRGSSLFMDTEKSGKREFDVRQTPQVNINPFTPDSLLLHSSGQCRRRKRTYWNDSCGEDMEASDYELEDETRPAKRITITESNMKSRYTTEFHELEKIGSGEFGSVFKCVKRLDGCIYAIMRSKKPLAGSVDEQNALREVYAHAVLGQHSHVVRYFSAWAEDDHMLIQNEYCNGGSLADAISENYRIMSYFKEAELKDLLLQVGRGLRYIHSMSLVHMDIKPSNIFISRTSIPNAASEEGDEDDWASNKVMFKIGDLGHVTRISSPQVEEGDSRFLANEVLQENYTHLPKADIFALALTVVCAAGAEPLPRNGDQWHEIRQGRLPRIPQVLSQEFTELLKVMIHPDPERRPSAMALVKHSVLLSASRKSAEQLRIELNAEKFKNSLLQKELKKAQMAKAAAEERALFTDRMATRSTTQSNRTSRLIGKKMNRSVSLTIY
PKD1 kinase inh – blocks activity of human protein kinase D1; Q15139; PKD1 kinase fluorescence polarization assay; inhibition, % (concentration not given with the values); 200,000 compounds, 0.056% hits; AID 797; in the data active means inhibition above about 50%
PPC-1+TRAIL kill – kills PPC-1 cancer cells in the presence of TRAIL | PPC-1 cells + TRAIL, ATPLite viability luminescence | cell killing (% activity), % at 4 µM or 5 µM | 220,000 compounds, 0.41% hits | AID 1443;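 active means cell killing above 50% in the first pass at 4 µM, then a duplicate retest at 5 µM averaging 50% or more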;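 further: plate controls were cells with TRAIL plus DMSO for no effect and medium-only wells lacking cells for full effect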
Numbers without * were called inactive; nt = no result given.

SMILES	FLuc stim CS	FLuc inhib CS	C8 TRAIL sens	Wee1 degr inh	PKD1 kinase inh	PPC-1+TRAIL kill
COc1ccc(OC)c(/C=C2\SC(=S)N(C(C(=O)O)c3ccccc3)C2=O)c1 (configuration not stated)	nt	nt	-2	9.7*	nt	12
CCOc1ccc(N2C(=O)CC(NC3CCN(C(=O)c4cccs4)CC3)C2=O)cc1 (configuration not stated)	nt	nt	3	nt	nt	nt
c1ccc2c(c1)oc1c(NCCCn3ccnc3)ncnc12	1.1	-8	0	1	6	15
O=C(Nc1nc2c(s1)CN(Cc1ccccc1)CC2)c1cccc(S(=O)(=O)N2CCc3ccccc32)c1	1	1	16	12*	-5	2
O=C(OCC(=O)c1cccs1)c1ccccc1	0.5	50*	0	3	-3	8
Cc1ccc(C)c(Nc2nc(N)c3ccccc3n2)c1	0.3	66*	35	2	-7	24
Cc1[nH]n(-c2ccccc2)c(=O)c1N=Nc1ccccc1O	1	3	57*	0	6	46
COP(=O)(OC)c1nc(-c2cccc3ccccc23)oc1NCc1ccccc1	1	-3	10	0	-3	6
COc1ccc(/C(N)=N/OC(=O)c2cccs2)cc1	nt	nt	17	10.0*	nt	14
N/C(=N\OC(=O)c1ccc2c(c1)OCO2)c1ccc(Cl)cc1	0.2	84*	29	0	0	31
CNS(=O)(=O)c1cn(CC(=O)NCc2ccc(F)cc2)cc1S(=O)(=O)NC	nt	nt	-19	nt	nt	nt
Cc1cc(=O)oc2cc(O)c(N=Nc3ccccc3)cc12	nt	nt	-8	9.4*	nt	17
CC(C)(C)c1cc(NC(=O)c2ccc(OC3CCCC3)cc2)no1	1	1	25	-1	-11	-1
COc1cc(C=O)ccc1OCCCOc1ccc([N+](=O)[O-])cc1	1	-4	7	9.9*	-4	21
CC(=O)Nc1cccc(CNCc2cccc(NC(C)=O)c2)c1	1	-2	26	3	3	-8
Cc1cnc(C(=O)Nc2ccc(N3CCOCC3)cc2)cn1	0.9	9	11	2	-9	10
COc1ccccc1N(CC(=O)Nc1ccc(Br)cc1F)S(=O)(=O)c1cccs1	nt	nt	9	nt	nt	nt
O=C(Nc1ccc(NC(=O)c2ccco2)nc1)c1cccc(F)c1	nt	nt	27	nt	nt	nt
COc1cc(OC)c(C(=O)O/N=C(\N)c2ccccn2)cc1OC	nt	nt	2	nt	nt	nt
Cc1cc(C)c2c(c1)CC(C)(C)CC2=O	nt	nt	4	nt	nt	nt
COc1cc(OC)cc(C(=O)O/N=C(\N)c2ccccn2)c1	nt	nt	31	3	nt	10
CC(C)(CNC(=O)c1ccc([N+](=O)[O-])c(Cl)c1)CNC(=O)c1ccc([N+](=O)[O-])c(Cl)c1	1	1	53*	-1	-10	28
CCOC(=O)CCC(=O)NNC(=O)COc1ccc(C(C)C)cc1Br	1	1	1	2	-1	32
COc1ccc(N=C(C)C2C(=O)c3ccccc3C2=O)cc1	nt	nt	73.9*	nt	nt	nt
CCn1nnc(NC(=O)c2ccco2)n1	nt	nt	3	nt	nt	nt
SMILES	FLuc stim CS	FLuc inhib CS	C8 TRAIL sens	Wee1 degr inh	PKD1 kinase inh	PPC-1+TRAIL kill
O=C(Nc1nc2ccccc2s1)c1ccc([N+](=O)[O-])o1	nt	nt	16	nt	nt	nt
Cc1ccc(/C(N)=N/OC(=O)c2ccc3c(c2)OCO3)cc1	0.2	78*	40	4	5	25
Cc1nnc(SCC(=O)Nc2c(Cl)cccc2Cl)n(N)c1=O	nt	nt	-16	nt	nt	nt
Cc1c(/C=N/NC(=O)C(C)(C)Oc2ccc(Cl)cc2)cnn1C	1.1	-6	-8	9.9*	10	13
CCn1c(SCC(=O)Nc2ccc(C(C)=O)cc2)nc2nc3c(cc2c1=O)CCCC3	1.1	-8	18	0	8	28
CCOc1ccccc1Nc1ccc(C(=O)O)cc1NC(C)=O	1	-2	5	0	-7	54*
COC(=O)COc1ccc(S(=O)(=O)Nc2ccc3c(c2)OCCO3)cc1C	nt	nt	3	nt	nt	nt
CCOC(=O)C1=C(C)OC(=Cc2ccc(OC)cc2)C1=O	nt	nt	70*	nt	nt	nt
COc1ccc(/C(N)=N/OC(=O)c2ccc3c(c2)OCO3)cc1	0.3	69*	12	-5	8	20
COc1cc(OC)cc(C(=O)N[C@H](C(=O)Nc2nnc(C3CC3)s2)C(C)C)c1	1.1	-7	-16	6	1	-17
CCOC(=O)c1cnn(-c2cc(C)nc3c(-c4ccccc4)cnn23)c1N	1	2	-5	11*	-10	7
CCc1ccc(-c2cc(C)no2)cc1S(=O)(=O)N1CCN(c2ccccc2)CC1	nt	nt	13	nt	nt	nt
O=C(CC(Nc1ccccc1Cl)C(=O)OCC(=O)c1cccs1)c1ccccc1 (configuration not stated)	1	-4	14	4	0	22
O=C(C(=O)N1CCN(c2ccccc2)CC1)c1c[nH]c2ccccc12	1.1	-6	-46	11*	1	13
Cc1cc(Cl)c(S(=O)(=O)Nc2cccc(O)c2)cc1OCC(N)=O	1	-1	-5	9.9*	-13	23
CCOc1ccc(CCNC(=O)Cc2ccc(NC(=O)C3=C(C)OCCS3)cc2)cc1	nt	nt	17	nt	nt	nt
N#C/C(=C\c1ccccn1)c1nc2ccccc2s1	0.3	68*	0	4	5	19
CN1/C(=C\C(=O)c2cccs2)Sc2ccccc21	0.2	82*	64*	8	-5	28
CN(C(=O)c1ccc(NC(=O)Cc2ccc(NC(=O)C3CCCN(S(=O)(=O)c4cccc([N+](=O)[O-])c4)C3)cc2)cc1)C1CCCC1 (configuration not stated)	nt	nt	-10	nt	nt	nt
Cc1cc(NCCCN2CCOCC2)n2nc(C)c(-c3ccccc3)c2n1	1.1	-5	6	-1	-29	2
Nc1cccc(C(=O)OCC(=O)c2ccccc2)c1	0.3	69*	-2	-2	4	-14
COc1ccccc1Oc1ccc(NC(=O)Cc2ccccc2)cc1	nt	nt	3	nt	nt	nt
COc1ccc(-c2cc(C(=O)N3CCN(c4ccccc4O)CC3)c3ccccc3n2)cc1	nt	nt	63.3*	nt	nt	nt
O=c1c2c(nc3cc(-c4ccccc4)[nH]n13)CCS2	0.4	60*	9	3	-5	14
COc1ccc(C2CC(=O)C=C(NCc3ccccc3)C2)cc1 (configuration not stated)	nt	nt	19	0	nt	12
CCCSc1ccc(C(=O)Nc2ccc(Cl)cc2)cn1	0.9	14	8	-1	-7	12
COc1cccc(C(=O)O/N=C(\N)c2ccncc2)c1	0.1	89*	53*	-1	-13	18
COc1ccc(C(=O)O/N=C(\N)c2ccc(Cl)cc2)cc1	nt	nt	23	nt	nt	nt
COC(=O)CSc1ncc(S(=O)(=O)c2ccccc2)c(=O)[nH]1	nt	nt	-20	nt	nt	nt
Nc1nc(CN2CCCCCC2)nc(Nc2ccccc2)n1	1.1	-6	-7	-1	16	-8

Screening data from PubChem.
